Reference: ChEMBL document CHEMBL1156597, “Structure-activity relationship of kahalalide F synthetic analogues” (J Med Chem, 2008)

Tests used:
K562 = assay: Cytotoxicity against human K562 cells after 48 hrs by SRB assay; type: functional; details: K562, 48 h; for CC50: read-out: LC50 (the source's name)
Outline: (§1)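 Cells grown in RPMI 1640 with 10% FBS and penicillin/streptomycin at 37 °C and 5% CO₂, trypsinized, then seeded at 5 × 10³/well. After 18 h drug-free attachment, samples in DMSO/EtOH/PBS (0.5:0.5:99) were added for 48 h continuous exposure. Cells were fixed with cold TCA (1 h, 4 °C) and stained with SRB (10 min). Tris-solubilized stain read at 490 nm. Triplicate wells, mean ± SD; GI₅₀ derived.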

LNCaP = assay: Cytotoxicity against human LNcaP cells after 48 hrs by SRB assay; type: functional; details: for CC50: read-out: LC50 (the source's name); outline: as §1
A549 = assay: Cytotoxicity against human A549 cells after 48 hrs by SRB assay; type: functional, cell-based; details: Homo sapiens, A549, 48 h; for GI50: read-out: GI50; outline: as §1
SK-BR-3 = assay: Cytotoxicity against human SKBR3 cells after 48 hrs by SRB assay; type: functional; details: SK-BR-3, 48 h; for GI50: read-out: GI50; for CC50: read-out: LC50 (the source's name); outline: as §1
PANC-1 = assay: Cytotoxicity against human PANC1 cells after 48 hrs by SRB assay; type: functional; details: PANC-1, 48 h; for CC50: read-out: LC50 (the source's name); outline: as §1
HT-29 = assay: Cytotoxicity against human HT29 cells after 48 hrs by SRB assay; type: functional, cell-based; details: Homo sapiens, HT-29, 48 h; for CC50: read-out: LC50 (the source's name); outline: as §1
LoVo [1] = assay: Cytotoxicity against human LoVo cells after 48 hrs by SRB assay; type: functional; details: for CC50: read-out: LC50 (the source's name)
[2] = Cytotoxicity against human IGROV-ET cells after 48 hrs by SRB assay; type: functional; details: for GI50: read-out: GI50; for CC50: read-out: LC50 (the source's name); outline: as §1
[3] = Cytotoxicity against human HeLa-APL cells after 48 hrs by SRB assay; type: functional; outline: as §1
SK-MEL-28 = assay: Cytotoxicity against human SK-MEL-28 cells after 48 hrs by SRB assay; type: functional, cell-based; details: Homo sapiens, SK-MEL-28, 48 h; for GI50: read-out: GI50; for CC50: read-out: LC50 (the source's name); outline: as §1
LoVo [4] = assay: Cytotoxicity against human doxorubicin resistant LoVo cells after 48 hrs by SRB assay; type: functional; details: for CC50: read-out: LC50 (the source's name); outline: as §1
DU-145 = assay: Cytotoxicity against human DU145 cells after 48 hrs by SRB assay; type: functional, cell-based; details: Homo sapiens, DU-145, 48 h; for GI50: read-out: GI50; for CC50: read-out: LC50 (the source's name); outline: as §1
HeLa = assay: Cytotoxicity against human HeLa cells after 48 hrs by SRB assay; type: functional; details: for CC50: read-out: LC50 (the source's name); outline: as §1
[5] = Cytotoxicity against human IGROV cells after 48 hrs by SRB assay; type: functional; details: for CC50: read-out: LC50 (the source's name); outline: as §1

## C/C=C1\NC(=O)[C@H](Cc2ccccc2)NC(=O)[C@@H](C(C)C)NC(=O)[C@@H]([C@H](C)CC)NC(=O)[C@H](NC(=O)[C@H](NC(=O)[C@H](CCCN)NC(=O)[C@H]2CCCN2C(=O)[C@H](NC(=O)[C@@H](NC(=O)[C@@H](NC(=O)[C@H](NC(=O)CCCC(C)C)C(C)C)[C@@H](C)O)C(C)C)C(C)C)[C@H](C)CC)[C@H](C)OC(=O)[C@H](C(C)C)NC1=O [KAHALALIDE F]
K562
  GI50: 1930 nM
  TGI: 3320 nM
  CC50: 5280 nM
LNCaP
  GI50: 960 nM
  TGI: 1960 nM
  CC50: 4260 nM
A549
  LC50: 4520 nM
  TGI: 2200 nM
  GI50: 1160 nM
SK-BR-3
  TGI: 810 nM
  GI50: 363 nM
  CC50: 1980 nM
PANC-1
  GI50: 1770 nM
  TGI: 3330 nM
  CC50: 5070 nM
HT-29
  GI50: 432 nM
  TGI: 915 nM
  CC50: 2240 nM
LoVo [1]
  GI50: 334 nM
  TGI: 614 nM
  CC50: 1510 nM
[2]
  TGI: 1300 nM
  GI50: 550 nM
  CC50: 3280 nM
[3]
  GI50: 975 nM
  LC50 (concentration giving 50% net cell kill): 4290 nM
  TGI: 2020 nM
SK-MEL-28
  TGI: 2260 nM
  GI50: 1190 nM
  CC50: 4500 nM
LoVo [4]
  GI50: 299 nM
  TGI: 485 nM
  CC50: 1470 nM
DU-145
  TGI: 1720 nM
  GI50: 931 nM
  CC50: 3720 nM
HeLa
  GI50: 965 nM
  TGI: 1970 nM
  CC50: 4730 nM
[5]
  TGI: 1180 nM
  CC50: 3220 nM
[5]; read-out: GI50
  GI50: 493 nM

## C/C=C1\NC(=O)[C@H](Cc2ccccc2)NC(=O)[C@@H](C(C)C)NC(=O)[C@@H]([C@H](C)CC)NC(=O)[C@H](NC(=O)[C@H](NC(=O)[C@H](CCCN)NC(=O)[C@H]2CCCN2C(=O)[C@H](NC(=O)[C@H](CCCN)NC(=O)[C@@H](NC(=O)[C@H](NC(=O)CCCC(C)C)C(C)C)[C@@H](C)O)C(C)C)[C@H](C)CC)[C@H](C)OC(=O)[C@H](C(C)C)NC1=O
K562
  GI50: 218 nM
  TGI: 950 nM
  CC50: 1910 nM
LNCaP
  GI50: 1760 nM
  TGI: 2730 nM
  CC50: 1390 nM
A549
  LC50: 1810 nM
  TGI: 3670 nM
  GI50: 2920 nM
SK-BR-3
  TGI: 5240 nM
  GI50: 4460 nM
  CC50: 1050 nM
PANC-1
  GI50: 1730 nM
  TGI: 2080 nM
  CC50: 2290 nM
HT-29
  GI50: 4610 nM
  TGI: 4910 nM
  CC50: 2350 nM
LoVo [1]
  GI50: 3610 nM
  TGI: 4540 nM
  CC50: 3900 nM
[2]
  TGI: 1340 nM
  GI50: 1350 nM
  CC50: 638 nM
[3]
  GI50: 1110 nM
  LC50 (concentration giving 50% net cell kill): 1270 nM
  TGI: 1190 nM
SK-MEL-28
  TGI: 1410 nM
  GI50: 1520 nM
  CC50: 1290 nM
LoVo [4]
  GI50: 7590 nM
  TGI: 7660 nM
  CC50: 3710 nM
DU-145
  TGI: 1330 nM
  GI50: 1230 nM
  CC50: 1440 nM
HeLa
  GI50: 1280 nM
  TGI: 1070 nM
  CC50: 898 nM
[5]
  CC50: 758 nM
